# Ecoli WT expand – growth inhibitors of wild-type E. coli, primary screen, strain BW25113, expanded library, OD600 | OD600 absorbance | growth inhibition, % at 100 µM | hit rate 0.15% among 98,000;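 active = growth inhibition above about 50% at one test dose, limit read from the data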;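 also: growth measured after 20 h incubation at 37 °C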
# CYP2C19 inh – blockers of cytochrome P450 2C19 activity – biochemical, luminescence, ADME assay, primary screen; hit rate 21% among 96,000; P33261; inhibition, % at 5 µM; CYP2C19 Supersomes, luciferin-H EGE luminescence, 30 min; AID 778, 2007;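 active = CYP2C19 inhibition above a set limit at 5 µM in the primary screen, cut at about 50% in these data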;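 also: plate controls were negative control wells for no effect and 2.5 mM tranylcypromine positive control for full effect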
# CYP2C9 activ – human CYP2C9 activators, primary screen, biochemical, luminescence; Cytochrome P450 2C9 (Homo sapiens), P11712; recombinant CYP2C9, luciferin-H conversion; hits give high values; factor 1 = untreated enzyme, 0 = blocked; activation factor at 5 µM; hit rate 1.4% among 96,000; AID 1024, 2008;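 active = activation factor of 2 or more for CYP2C9 at a 5 µM dose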;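 also: 0 = sulfaphenazole-blocked wells and 1 = vehicle-only wells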
# Target sequence (P11712 whole entry, looked up): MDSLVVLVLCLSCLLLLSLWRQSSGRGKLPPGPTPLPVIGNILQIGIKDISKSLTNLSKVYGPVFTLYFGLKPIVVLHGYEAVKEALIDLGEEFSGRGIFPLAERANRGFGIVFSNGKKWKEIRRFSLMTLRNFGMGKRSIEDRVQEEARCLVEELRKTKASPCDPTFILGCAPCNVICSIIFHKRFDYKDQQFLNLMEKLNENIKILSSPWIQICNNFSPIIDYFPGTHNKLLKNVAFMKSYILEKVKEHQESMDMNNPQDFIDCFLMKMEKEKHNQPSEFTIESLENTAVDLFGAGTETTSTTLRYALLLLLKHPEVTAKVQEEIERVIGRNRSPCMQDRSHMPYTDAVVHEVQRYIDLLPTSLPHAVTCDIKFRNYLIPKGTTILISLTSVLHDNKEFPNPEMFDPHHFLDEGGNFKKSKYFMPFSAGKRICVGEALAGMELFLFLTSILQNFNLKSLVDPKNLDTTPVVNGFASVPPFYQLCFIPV
# tolC growth inh – growth inhibitors of E. coli tolC mutant, primary screen, strain BW25113 ΔtolC::kan, 384-well; OD615; growth inhibition, % at 10 µM (by protocol); hit rate 2.2% among 65,000;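 active = growth inhibition at or above a cutoff equal to the mean over every tested compound plus 3 SD, cut at about 60% in these data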;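 also: growth measured after 20 h incubation at 37 °C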
#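 signal = optical density read at 615 nm | test system = E. coli ΔtolC::kan strain BW25113 | timing = 20 h compound exposure of bacteria at 37 °C | buffer or medium = LB medium plus 50 µg/mL kanamycin | compound dosing = 10 µM final, single dose | evaluation = % inhibition of E. coli growth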
# CYP2C9 inhib – blockers of cytochrome P450 2C9 activity – biochemical, luminescence, ADME assay, primary screen | P11712 | CYP2C9 Supersomes, luciferin-H conversion | inhibition, % at 5 µM | hit rate 20% among 96,000 | AID 777, 2007;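 active = blocking of liver enzyme CYP2C9 beyond about 50% at 5 µM, limit read from the data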
# CYP2C19 activ – human CYP2C19 activators, primary screen, biochemical, luminescence; Cytochrome P450 2C19 (Homo sapiens), P33261; recombinant CYP2C19, luciferin-H EGE luminescence; hits give high values; 0 = fully inhibited enzyme, 1 = untreated enzyme; activation factor at 5 µM; 96,000 tested, under 10 active; AID 1025, 2008;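 active = activation factor of at least 2 at 5 µM in the primary screen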;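 also: 0 = wells with 2.5 mM tranylcypromine and 1 = vehicle-only wells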
# * marks the source's active call; other numbers are inactive results; . = no result shown. Hits are enriched below; roughly 29% of the tested compounds scored in any of these assays.
SMILES,Ecoli WT expand,CYP2C19 inh,CYP2C9 activ,tolC growth inh,CYP2C9 inhib,CYP2C19 activ
Cn1nccc1/C=C(/C#N)S(=O)(=O)c1ccccc1,2,30,0.8,-13,18,0.7
Cc1ccc(-c2nsc3c(N4CCC(C(N)=O)CC4)ncnc23)cc1,-7,4,0.8,18,16,1
O=C1C(Cl)=C(NCC2CCCO2)C(=O)N1CCc1ccccc1 (stereo unspecified),2,82*,0.3,29,66*,0.2
N#CC1=C(N)Oc2cc(N)ccc2C1c1ccc(F)cc1 (stereo unspecified),7,74*,0.5,.,50*,0.3
Cc1cc(C)c(C#N)c(SCc2cc3c(cc2Cl)OCO3)n1,1,6,0.7,.,28,0.9
CCOc1cc(N2CCOCC2)c(OCC)cc1NC(=O)COc1ncnc2ccc(Br)cc12,-6,-4,1,.,2,1
Clc1ccccc1-c1nnc2sc(C3COc4ccccc4O3)nn12 (stereo unspecified),1,86*,0.1,23,87*,0.1
c1ccc(CN2CCN(c3ncnc4c3[nH]c3ccccc34)CC2)cc1,14,54*,0.5,43,55*,0.5
COc1ccccc1C(=O)N1CCN(S(=O)(=O)c2ccccc2)CC1,5,93*,0.5,-9,52*,0.1
COc1ccc(/C=C/C(=O)Oc2cccc(/C=N/NC(=O)COc3c(C)cccc3C)c2)cc1,-11,0,0.5,.,49,1
O=C(c1cc2ccccn2n1)N1CCN(c2cccc(C(F)(F)F)c2)CC1,1,14,0.8,5,23,0.9
O=S1(=O)N=C2CCCN2C(c2ccc(F)cc2)N1 (stereo unspecified),-2,-4,1.1,-18,-15,1
CCCSc1nc(NCc2ccco2)c2c3c(sc2n1)COC(C)(C)C3,-6,39,0.4,.,56*,0.6
O=C1c2ccccc2C(Nc2ccc3c(c2)OCO3)N1Cc1ccc2c(c1)OCO2 (stereo unspecified),-11,88*,0,25,97*,0.1
O=C(OCn1nnc2ccccc2c1=O)C1CCN(S(=O)(=O)c2cccs2)CC1,-12,.,.,3,.,.
O=C(Nc1ccccc1)OC1C2CCC1C(N1CCCCC1)CC2 (stereo unspecified),-4,18,0.9,-1,13,0.8
O=C(NCc1ccco1)C1CCCN1S(=O)(=O)c1ccc2ccccc2c1 (stereo unspecified),1,88*,1.8,.,-80,0.1
COc1ccc(-c2nnc(SCc3nnc(-c4ccccc4)o3)n2-c2ccccc2)cc1,2,-8,1,3,-2,1.1
c1coc(-c2nc(-c3ccncc3)no2)c1,5,87*,0.7,-4,35,0.1
CN(C)c1nc(NCc2ccccc2)nc(Oc2ccc(=O)[nH]n2)n1,24,60*,0.9,0,14,0.4
c1cc(-c2noc(CCC3CCCC3)n2)ccn1,12,99*,0,12,96*,0
COc1ccc(N2CCN(c3nc4c(c(=O)[nH]c(=O)n4C)n3CCCc3ccccc3)CC2)cc1,.,.,.,2,.,.
COc1ccc(C2CC(c3cc(Br)ccc3F)n3nnnc3N2)cc1 (stereo unspecified),-1,38,0.4,42,64*,0.6
Fc1ccc(C(c2ccc(F)cc2)N2CCN(C/C=C/c3ccccc3)CC2)cc1,.,.,.,76*,.,.
Cc1noc(C)c1CSc1nc2ccccc2c(=O)n1-c1ccccc1,-4,37,0.2,54,84*,0.6
SMILES,Ecoli WT expand,CYP2C19 inh,CYP2C9 activ,tolC growth inh,CYP2C9 inhib,CYP2C19 activ
COc1ccccc1CNC(=O)C1CCN(S(=O)(=O)c2cccc3cccnc23)CC1,-3,64*,2.5*,-7,-154,0.4
N#CC1(Cc2ccc(Cl)cc2)c2ccccc2C=CN1C(=O)c1ccccc1 (stereo unspecified),-15,96*,0.1,.,93*,0
CCOC(=O)N1CCC(NC(=O)c2ccc3c(c2)sc2nc(-c4ccc(OC)cc4)cn23)CC1,-1,14,0.9,-19,14,0.9
O=C(CCc1nc2ccccc2[nH]c1=O)OCC(=O)N1CCc2ccccc21,-1,24,0.7,11,28,0.8
CC(C)CN(CC(C)C)S(=O)(=O)N1CCC(C(=O)NCCN2CCOCC2)CC1,8,1,0.9,-13,10,1
CCc1cccc2c(C(=O)Cn3nnc(-c4ccc(OC)c(OC)c4)n3)c[nH]c12,-12,71*,0.4,.,62*,0.3
CCOc1ccc(N(CC(=O)Nc2ccccc2)S(C)(=O)=O)cc1,-6,88*,0.3,-5,70*,0.1
CC(C)Oc1cccc(C(=O)O)c1,-3,1,0.9,-13,6,1
O=C(NCc1ccco1)NC12CC3CC(CC(C3)C1)C2,1,8,1,7,-2,0.9
Cc1cccc2c1NC(=O)C2(c1ccc(O)cc1)c1ccc(O)cc1,11,60*,0.2,.,79*,0.4
Nc1ncnc2c1ncn2CCN1CCOCC1,-4,90*,0.5,-17,48,0.1
COc1ccc(C(=O)NCC(c2cccnc2)N2CCN(c3ccccc3)CC2)cc1OC (stereo unspecified),10,.,.,-6,.,.
C=CCN(CC=C)S(=O)(=O)c1ccc2nc(NC(=O)C(C)C)sc2c1,5,81*,0.1,100*,93*,0.2
CCOc1ccccc1NC(=S)/C(=C(\[O-])c1ccc2c(c1)OCCO2)[n+]1ccc(CC)cc1,-3,59*,0.4,.,62*,0.4
CCn1c(CCNC(=O)c2ccc(F)cc2)nc2ccccc21,-6,95*,3.3*,.,-230,0.1
Cc1ccc(-n2c(Cc3cccn3C)nnc2SCC(=O)Nc2cc(C)on2)cc1,-2,2,0.9,3,5,1
Cc1cc(NC(=O)CCSc2nc(-c3ccco3)cc(C(F)(F)F)n2)no1,-7,0,1.3,.,-26,1
O=C1Nc2cc(Cl)c(Cl)cc2N(O)N1c1ccc(Cl)cc1,9,-6,0.8,.,23,1.1
Cc1ccc(CSCCNS(C)(=O)=O)cc1,3,21,0.8,.,20,0.8
CCC(C)NCCCCOc1ccc(C)cc1[N+](=O)[O-] (stereo unspecified),5,-8,1,.,2,1.1
CCOc1ccc(CNC(=O)CCCOc2cc(=O)n(C)c3ccccc23)cc1,-5,69*,0.2,.,78*,0.3
CCOC(=O)N1CCC(NC(=O)c2cccn3c(=O)c4cc(Br)ccc4nc23)CC1,-1,64*,0.1,2,86*,0.4
CCc1ccc2c(c1)cc(CN(C(=S)Nc1ccccc1C)C1CC1)c1nnnn12,-4,-2,0.5,.,45,1
C=CCNC(=S)NNC(=O)CCC(O)CCCCC (stereo unspecified),-1,15,0.6,.,43,0.8
COc1ccc(-c2nc(C(N)=O)c3[nH]c(=O)n(-c4ccccc4OC)c3n2)c(OC)c1,7,13,0.8,-2,19,0.9

# Screens from PubChem BioAssay.
